From ChEMBL document CHEMBL1641503, “5-Non-amino aromatic substituted naphthalimides as potential antitumor agents: Synthesis via Suzuki reaction, antiproliferative activity, and DNA-binding behavior” (Bioorg Med Chem, 2011)
Calls of active or inactive are those of the source. The rule behind the calls is not given here.

System: HeLa
Assay: Antiproliferative activity against human HeLa cells after 48 hrs by MTT assay
Format: functional, cell-based
Details: not given
Summary of the method: (§1)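 Cells seeded at 2.5 × 10⁴/well in 1640 complete medium, 37 °C, 5% CO₂, 24 h; compounds added at 100 to 0.01 µM for 48 h; D-Hank's buffer negative control. Cells washed twice with PBS, MTT (0.5 g/L in PBS, in complete medium) 4 h, DMSO to dissolve; absorbance at 492 nm (reference 630 nm). At least three experiments; mean percentage absorbance plotted against concentration.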

| IC50 | SMILES |
| --- | --- |
| 5.7 µM | CN(C)CCN1C(=O)c2cccc3cc(-c4ccccc4)cc(c23)C1=O |
| 5.3 µM | CN(C)CCN1C(=O)c2cccc3cc(-c4ccc(F)c(F)c4)cc(c23)C1=O |
| 4.7 µM | CN(C)CCN1C(=O)c2cccc3cc(-c4cccc([N+](=O)[O-])c4)cc(c23)C1=O |

Continued, compound first:

| SMILES | IC50 |
| --- | --- |
| Cc1ccc(-c2cc3c4c(cccc4c2)C(=O)N(CCN(C)C)C3=O)cc1 | 45.8 µM |
| CN(C)CCN1C(=O)c2cccc3cc(-c4cccs4)cc(c23)C1=O | 3.1 µM |
| CN(C)CCN1C(=O)c2cccc3cc(N)cc(c23)C1=O [AMONAFIDE] | 6.02 µM |

System: not listed separately
Assay: Antiproliferative activity against mouse P388D1 cells after 48 hrs by MTT assay
Format: functional, cell-based
Details: P388D1, 48 h
Summary of the method: as §1

| SMILES | IC50 |
| --- | --- |
| Cc1ccc(-c2cc3c4c(cccc4c2)C(=O)N(CCN(C)C)C3=O)cc1 | 2190 nM |
| CN(C)CCN1C(=O)c2cccc3cc(-c4ccccc4)cc(c23)C1=O | 680 nM |
| CN(C)CCN1C(=O)c2cccc3cc(-c4cccs4)cc(c23)C1=O | 680 nM |
| CN(C)CCN1C(=O)c2cccc3cc(-c4ccc(F)c(F)c4)cc(c23)C1=O | 980 nM |
| CN(C)CCN1C(=O)c2cccc3cc(-c4cccc([N+](=O)[O-])c4)cc(c23)C1=O | 380 nM |
| CN(C)CCN1C(=O)c2cccc3cc(N)cc(c23)C1=O [AMONAFIDE] | 680 nM |

System: Calf thymus DNA
Assay: Binding affinity to calf thymus DNA by fluorescence assay
Format: nucleic-acid assay
Details: Bos taurus
Summary of the method: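 CT-DNA held at 50 µM with compound 1 to 25 µM in Tris–HCl (30 mM, pH 7.5); compound without DNA as control. Solutions ultrasonically shaken 1 day at 25 °C in the dark. Fluorescence read at 350 nm excitation. Scatchard binding constant K_b derived from quenching (F0 vs F1) via Scatchard plot.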

| Kb | SMILES |
| --- | --- |
| 10.8 ×10⁵ /M | CN(C)CCN1C(=O)c2cccc3cc(-c4ccccc4)cc(c23)C1=O |
| 12.4 ×10⁵ /M | CN(C)CCN1C(=O)c2cccc3cc(-c4ccc(F)cc4)cc(c23)C1=O |
| 12.8 ×10⁵ /M | CN(C)CCN1C(=O)c2cccc3cc(-c4ccc(F)c(F)c4)cc(c23)C1=O |
| 14.8 ×10⁵ /M | CN(C)CCN1C(=O)c2cccc3cc(-c4cccc([N+](=O)[O-])c4)cc(c23)C1=O |

The remaining lines, values behind:

| SMILES | Kb |
| --- | --- |
| Cc1ccc(-c2cc3c4c(cccc4c2)C(=O)N(CCN(C)C)C3=O)cc1 | 10.8 ×10⁵ /M |
| CN(C)CCN1C(=O)c2cccc3cc(-c4ccc(C(F)(F)F)cc4)cc(c23)C1=O | 11.8 ×10⁵ /M |
| CN(C)CCN1C(=O)c2cccc3cc(-c4cccs4)cc(c23)C1=O | 13.2 ×10⁵ /M |
| CN(C)CCN1C(=O)c2cccc3cc(N)cc(c23)C1=O [AMONAFIDE] | 1.05 ×10⁵ /M |

System: Calf thymus DNA
Assay: Binding affinity to calf thymus DNA at 10 uM by circular dichroism assay
Format: nucleic-acid assay
Details: Bos taurus
Summary of the method: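 CD spectra of CT-DNA (100 µM) with compound at 10 µM in Tris–HCl buffer (pH 7.0), 1-cm quartz cell, 200–600 nm; buffer spectrum subtracted.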

| Activity | SMILES |
| --- | --- |
| Active | CN(C)CCN1C(=O)c2cccc3cc(-c4ccccc4)cc(c23)C1=O |
| Active | CN(C)CCN1C(=O)c2cccc3cc(-c4cccs4)cc(c23)C1=O |

System: Calf thymus DNA
Assay: Binding affinity to calf thymus DNA assessed as increase of viscosity of DNA solution at 100 uM
Format: nucleic-acid assay
Details: Bos taurus
Summary of the method: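 Ubbelohde viscometry at 25 ± 0.1 °C. CT-DNA 100 µM in Tris–HCl (30 mM, pH 7.5), kept at 4 °C overnight, sonicated 10 min, filtered 0.45 µm. Flow time measured three times per sample and averaged, corrected for buffer. (η/η0)^1/3 plotted versus compound/DNA ratio.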

| Activity | SMILES |
| --- | --- |
| Active | CN(C)CCN1C(=O)c2cccc3cc(-c4ccccc4)cc(c23)C1=O |
| Active | CN(C)CCN1C(=O)c2cccc3cc(-c4cccs4)cc(c23)C1=O |
